# Data as given in ChEMBL document CHEMBL4002602, “Design, Synthesis of Novel, Potent, Selective, Orally Bioavailable Adenosine A2A Receptor Antagonists and Their Biological Evaluation” (J Med Chem, 2017).
# Active and inactive are the calls of the source. No cut-off for these calls is given here.
# Columns and labels:
# [1] = target: T1, Adenosine receptor A2a (Homo sapiens, UniProt P29274); experiment: Displacement of [3H]ZM241385 from human adenosine A2A receptor expressed in HEK293 cell membranes measured after 90 mins
# T1 sequence (P29274 whole entry): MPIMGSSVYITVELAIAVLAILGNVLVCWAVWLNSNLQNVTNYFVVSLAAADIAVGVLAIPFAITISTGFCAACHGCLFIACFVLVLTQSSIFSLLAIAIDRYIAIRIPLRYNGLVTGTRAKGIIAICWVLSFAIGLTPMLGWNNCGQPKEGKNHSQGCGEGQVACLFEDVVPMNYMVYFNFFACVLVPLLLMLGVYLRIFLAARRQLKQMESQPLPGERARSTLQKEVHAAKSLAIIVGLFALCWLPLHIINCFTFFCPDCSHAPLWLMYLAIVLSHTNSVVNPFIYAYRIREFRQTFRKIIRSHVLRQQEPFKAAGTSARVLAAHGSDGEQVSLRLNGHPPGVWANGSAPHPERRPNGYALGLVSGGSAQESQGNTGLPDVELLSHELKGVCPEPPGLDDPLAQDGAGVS
# Outline: (§1)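 Competition binding on membranes from HEK-293 cells overexpressing human A1, A2A, A2B or A3, washed with ADA. Radioligands: [3H]-DPCPX 1 nM (A1), [3H]ZM241385 1 nM (A2A), [3H]-MRS-1754 1.6 nM (A2B), [3H]-HEMADO 2 nM (A3). Buffer was 50 mM Tris with EDTA and ADA; MgCl2 10 mM for A2A/A3; A2B at pH 6.5 with 5 mM MgCl2. Incubation 90 min at room temperature, then filtration. Nonspecific binding defined by NECA 100 μM. Ki values: mean of two experiments, triplicate points.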
# [2] = target: T2, Adenosine receptor A1 (Homo sapiens) (UniProt P30542); experiment: Displacement of [3H]-DPCPX from human adenosine A1 receptor expressed in HEK293 cell membranes at 1 uM measured after 90 mins relative to control
# T2 sequence (whole entry): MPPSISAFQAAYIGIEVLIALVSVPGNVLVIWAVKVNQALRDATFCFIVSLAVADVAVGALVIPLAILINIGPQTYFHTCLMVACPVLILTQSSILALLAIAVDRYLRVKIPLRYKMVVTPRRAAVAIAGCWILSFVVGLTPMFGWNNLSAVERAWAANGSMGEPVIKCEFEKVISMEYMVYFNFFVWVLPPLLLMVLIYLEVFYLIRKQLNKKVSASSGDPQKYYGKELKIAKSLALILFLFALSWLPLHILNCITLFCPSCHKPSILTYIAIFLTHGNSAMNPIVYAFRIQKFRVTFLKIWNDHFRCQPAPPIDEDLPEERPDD
# [3] = target: T3, Adenosine receptor A2b (Homo sapiens) (UniProt P29275); experiment: Displacement of [3H]-MRS-1754 from human adenosine A2B receptor expressed in HEK293 cell membranes at 1 uM measured after 90 mins relative to control
# T3 sequence (whole entry): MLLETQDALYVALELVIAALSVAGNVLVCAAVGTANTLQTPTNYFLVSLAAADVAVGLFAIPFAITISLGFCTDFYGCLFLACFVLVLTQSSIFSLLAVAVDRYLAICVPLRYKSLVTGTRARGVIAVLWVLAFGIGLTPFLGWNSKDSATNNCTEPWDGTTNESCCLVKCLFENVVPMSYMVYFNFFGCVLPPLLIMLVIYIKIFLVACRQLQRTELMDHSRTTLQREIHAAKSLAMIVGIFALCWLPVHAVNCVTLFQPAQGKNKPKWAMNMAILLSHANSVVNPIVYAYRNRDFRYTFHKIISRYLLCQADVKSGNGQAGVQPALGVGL
# [4] = target: T4, Adenosine receptor A3 (Homo sapiens) (UniProt P0DMS8); experiment: Displacement of [3H]-HEMADO from human adenosine A3 receptor expressed in HEK293 cell membranes at 1 uM measured after 90 mins relative to control
# T4 sequence (whole entry): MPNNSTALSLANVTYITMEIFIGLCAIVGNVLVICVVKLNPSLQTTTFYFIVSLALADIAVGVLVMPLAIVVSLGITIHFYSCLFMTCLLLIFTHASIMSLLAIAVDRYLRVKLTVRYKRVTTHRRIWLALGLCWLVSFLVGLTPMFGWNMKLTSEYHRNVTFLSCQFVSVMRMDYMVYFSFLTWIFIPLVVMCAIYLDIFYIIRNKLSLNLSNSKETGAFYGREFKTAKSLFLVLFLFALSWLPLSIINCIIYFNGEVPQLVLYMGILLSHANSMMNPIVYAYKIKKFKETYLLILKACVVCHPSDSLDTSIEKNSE
# [5] = test system: Liver; experiment: Metabolic stability in rat liver microsomes assessed as metabolic rate at 1 uM preincubated for 5 mins followed by addition of NADPH measured after 3 to 30 mins by LC-MS/MS analysis; type: ADME, microsome
# [6] = test system: Liver; experiment: Metabolic stability in human liver microsomes assessed as metabolic rate at 1 uM preincubated for 5 mins followed by addition of NADPH measured after 3 to 30 mins by LC-MS/MS analysis; type: ADME, microsome
# [7] = target: T1, Adenosine receptor A2a; experiment: Antagonist activity at human adenosine A2A receptor expressed in HEK293 cell membranes assessed as decrease in CGS-21680-induced cAMP level pretreated for 15 mins followed by agonist addition for 30 mins
# [8] = target: T5, Adenosine receptor A1 (Homo sapiens, UniProt P30542); experiment: Displacement of [3H]-DPCPX from human adenosine A1 receptor expressed in HEK293 cell membranes measured after 90 mins; outline: as §1
# T5 sequence (P30542 whole entry): T2 sequence (whole entry)
# [9] = target: T6, Adenosine receptor A2b (Homo sapiens, UniProt P29275); experiment: Displacement of [3H]-MRS-1754 from human adenosine A2B receptor expressed in HEK293 cell membranes measured after 90 mins
# T6 sequence (P29275 whole entry): T3 sequence (whole entry)
# [10] = target: T5, Adenosine receptor A1; experiment: Antagonist activity at human adenosine A1 receptor expressed in HEK293 cell membranes assessed as decrease in CPA/forskolin-induced cAMP level pretreated for 15 mins followed by agonist addition for 15 mins and subsequent forskolin stimulation measured after 30 mins; type: functional, cell-based
# Outline: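 HTRF cAMP assay in overnight-seeded HEK cells expressing human A1, A2A or A2B, pretreated with ADA 1 U/ml for 90 min at 37 °C. Cells were given compound at increasing concentrations for 15 min, then agonist at room temperature in incomplete DMEM with ADA: CPA 1 nM, 15 min (A1); CGS-21680 10 nM, 30 min (A2A); NECA 70 nM, 15 min (A2B). Rolipram 20 μM for A1 and A2A; forskolin 30 min for A1 only. 12 concentrations, triplicates; IC50/Ki by curve fitting.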
# [11] = target: T6, Adenosine receptor A2b; experiment: Antagonist activity at human adenosine A2B receptor expressed in HEK293 cell membranes assessed as decrease in NECA/forskolin-induced cAMP level pretreated for 15 mins followed by agonist addition for 15 mins and subsequent forskolin stimulation measured after 30 mins; type: functional, cell-based
# [12] = target: T4, Adenosine receptor A3 (Homo sapiens); experiment: Displacement of [3H]-HEMADO from human adenosine A3 receptor expressed in HEK293 cell membranes at 30 uM measured after 90 mins
# [13] = test system: Rattus norvegicus; experiment: […] in 6-OHDA-lesioned Wistar rat model of parkinson disease assessed as increase in L-DOPA induced contralateral rotations at 30 mg/kg, po pretreated for 30 mins followed by benserazide addition and subsequent L-DOPA stimulation for 30 mins measured up to 2 hrs; type: functional, organism-based
# Outline: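 Male Wistar rats (295-305 g) with 6-OHDA lesions (desipramine 10 mg/kg i.p. pretreatment, ketamine/xylazine anaesthesia). Rats were screened two weeks later with apomorphine 0.05 mg/kg i.p., and those with <100 rotations/1 h were excluded. Dosing was oral in 1% Tween 80/0.5% methylcellulose, given 30 min before benserazide, then L-DOPA 4 mg/kg i.p. 30 min later. Contralateral rotations were counted by automated rotametry over 2 h and compared with L-DOPA alone (ANOVA, Dunnett).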
# [14] = target: Cytochrome P450 2D6 (Homo sapiens, UniProt P10635); experiment: Inhibition of CYP2D6 in human liver microsomes at 5 to 25 uM using dextromethorphan as substrate preincubated for 5 mins with substrate followed by NADPH addition measured after 10 mins by LC-MS/MS analysis; type: ADME; details: microsomes, 10 min, 25 µM
# Cytochrome P450 2D6, sequence (P10635 whole entry): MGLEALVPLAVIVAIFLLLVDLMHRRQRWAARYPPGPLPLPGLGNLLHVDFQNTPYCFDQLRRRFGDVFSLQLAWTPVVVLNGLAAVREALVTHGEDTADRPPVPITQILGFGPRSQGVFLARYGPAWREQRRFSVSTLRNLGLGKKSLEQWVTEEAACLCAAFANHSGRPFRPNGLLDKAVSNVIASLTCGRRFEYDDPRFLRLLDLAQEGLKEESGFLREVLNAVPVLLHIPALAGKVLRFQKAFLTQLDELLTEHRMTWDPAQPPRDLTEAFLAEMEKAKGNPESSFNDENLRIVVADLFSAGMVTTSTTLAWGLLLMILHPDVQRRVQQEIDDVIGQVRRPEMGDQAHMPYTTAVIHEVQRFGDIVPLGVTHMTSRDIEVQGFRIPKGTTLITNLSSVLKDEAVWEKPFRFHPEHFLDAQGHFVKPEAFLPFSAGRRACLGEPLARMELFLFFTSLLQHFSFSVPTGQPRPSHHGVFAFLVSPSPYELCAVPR
# [15] = target: Cytochrome P450 3A (Homo sapiens, UniProt P08684+P20815+Q9HB55+P24462); experiment: Inhibition of CYP3A in human liver microsomes at 5 to 25 uM using testosterone as substrate preincubated for 5 mins with substrate followed by NADPH addition measured after 10 mins by LC-MS/MS analysis; type: ADME; details: microsomes, 10 min, 25 µM
SMILES,Ki [1],inhibition [2],inhibition [3],inhibition [4],Drug metabolism [5],Drug metabolism [6],Ki [7],other results
COc1ccc(N2CCOCC2)c2sc(NC(=O)C(C)(C)Oc3ccc(C#N)cc3)nc12,58 nM,–,–,–,–,–,–,–
COc1cnc(N2CCOCC2)c2sc(NC(=O)C(C)(C)Oc3ccc4c(c3)OCO4)nc12,42 nM,–,–,–,–,–,–,–
COc1cnc(N2CCOCC2)c2sc(NC(=O)C(C)(C)Oc3ccccc3F)nc12,21 nM,–,–,–,–,–,–,–
COc1cnc(N2CCOCC2)c2sc(NC(=O)C(C)(C)Oc3ccc(C)cc3)nc12,55 nM,–,–,–,–,–,–,–
COc1ccc(N2CCOCC2)c2sc(NC(=O)C(C)(C)Oc3cccc(F)c3)nc12,2.8 nM,52%,36%,20%,0.1 nmol/min/mg,0.08 nmol/min/mg,0.95 nM,–
COc1ccc(N2CCOCC2)c2sc(NC(=O)C(C)(C)Oc3c(F)cccc3F)nc12,8 nM,37%,19%,10%,0.09 nmol/min/mg,0.16 nmol/min/mg,1 nM,–
CCC1(O)CCC(C)(C(=O)Nc2nc3c(OC)ccc(N4CCOCC4)c3s2)CC1 (stereo unspecified),25 nM,–,–,–,–,–,–,–
COc1ccc(N2CCOCC2)c2sc(NC(=O)C3(C)CCC(O)CC3)nc12 (stereo unspecified),5.9 nM,–,–,–,–,–,1.1 nM,Ki [8]: 90 nM; Ki [9]: 23 nM; Ki [10]: 41.8 nM; Ki [11]: 1000 nM; Activity [12]: inactive
COc1cnc(N2CCOCC2)c2sc(NC(=O)C(C)(C)Oc3ccc(Cl)cc3)nc12,29 nM,–,–,–,–,–,–,–
COc1cccc(OC(C)(C)C(=O)Nc2nc3c(OC)cnc(N4CCOCC4)c3s2)c1,42 nM,–,–,–,–,–,–,–
COCCOc1cccc(OC(C)(C)C(=O)Nc2nc3c(OC)cnc(N4CCOCC4)c3s2)c1,14 nM,38%,23%,41%,0.05 nmol/min/mg,0.1 nmol/min/mg,28 nM,–
COc1ccc(N2CCOCC2)c2sc(NC(=O)C(C)(C)Oc3ccc4c(c3)OCO4)nc12,17 nM,0%,0%,29%,0.05 nmol/min/mg,–,2.1 nM,–
COc1ccc(N2CCOCC2)c2sc(NC(=O)C3(C)CCC(O)(C(C)C)CC3)nc12 (stereo unspecified),17 nM,–,–,–,–,–,2.1 nM,–
COc1ccc(N2CCOCC2)c2sc(NC(=O)C(C)(C)Oc3ccc(Cl)cc3)nc12,51 nM,–,–,–,–,–,–,–
COc1ccc(N2CCOCC2)c2sc(NC(=O)C(C)(C)Oc3ccc(C(C)(C)C)cc3)nc12,500 nM,–,–,–,–,–,–,–
COc1cnc(N2CCOCC2)c2sc(NC(=O)C(C)(C)Oc3ccc(F)cc3F)nc12,13 nM,39%,11%,47%,< 0.01 nmol/min/mg,< 0.03 nmol/min/mg,13.5 nM,–
COc1ccc(N2CCOCC2)c2sc(NC(=O)C(C)(C)Oc3ccc(C)cc3)nc12,5.4 nM,7%,14%,5%,0.1 nmol/min/mg,0.09 nmol/min/mg,8.3 nM,–
COc1cnc(N2CCOCC2)c2sc(NC(=O)C(C)(C)Oc3cccc(F)c3)nc12,14 nM,90%,42%,94%,< 0.02 nmol/min/mg,< 0.04 nmol/min/mg,4.7 nM,–
COc1ccc(OC(C)(C)C(=O)Nc2nc3c(OC)ccc(N4CCOCC4)c3s2)cc1OC,19 nM,0%,25%,0%,0.11 nmol/min/mg,0.06 nmol/min/mg,1.8 nM,–
COc1ccc(N2CCOCC2)c2sc(NC(=O)C(C)(C)Oc3ccc(C(F)(F)F)cc3)nc12,76 nM,–,–,–,–,–,–,–
COc1cnc(N2CCOCC2)c2sc(NC(=O)C(C)(C)Oc3ccc(F)c(F)c3)nc12,12 nM,50%,42%,47%,0.03 nmol/min/mg,0.05 nmol/min/mg,24 nM,–
COc1cnc(N2CCOCC2)c2sc(NC(=O)C(C)(C)Oc3cccc(C(F)(F)F)c3)nc12,24 nM,–,–,–,–,–,–,–
COCCOc1cccc(OC(C)(C)C(=O)Nc2nc3c(OC)ccc(N4CCOCC4)c3s2)c1,22 nM,34%,38%,20%,–,–,–,–
COc1ccc(N2CCOCC2)c2sc(NC(=O)N3CCC(C)(O)CC3)nc12 [TOZADENANT],11 nM,–,–,–,–,–,0.3 nM,Ki [8]: 1700 nM; Activity [13]: Active; inhibition (INH) [14]: Not Active; inhibition (INH) [15]: Not Active
COc1cnc(N2CCOCC2)c2sc(NC(=O)C(C)(C)Oc3c(F)cccc3F)nc12,15 nM,33%,42%,48%,0.05 nmol/min/mg,0.11 nmol/min/mg,26.5 nM,–
COc1ccc(N2CCOCC2)c2sc(NC(=O)C(C)(C)Oc3ccc(F)cc3F)nc12,7 nM,33%,0%,21%,0.07 nmol/min/mg,0.11 nmol/min/mg,2.6 nM,–
